Assays:
Leukemia cell = assay: Antitumor activity against human Leukemia cells after 48 hrs by SRB assay; assay type: functional; details: for TGI: read-out: pTGI (converted)
Outline: (§1)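 NCI 60-cell panel two-stage screen: a single-dose pass at 10^-5 M, then five-dose testing for active compounds. Compounds were dissolved in DMSO and tested at five 10-fold dilutions, the highest 10^-4 M (10^-3 M in some cases). Results are given as the negative log molar concentration at three end points: pGI50, pTGI (total growth inhibition) and pLC50. Means are panel-subtype averages.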

NSCLC = assay: Antitumor activity against human NSCLC cells after 48 hrs by SRB assay; assay type: functional; details: for GI50 / TGI: Homo sapiens, NSCLC, 48 h; for TGI: read-out: pTGI (converted); outline: as §1
[1] = Antitumor activity against human Colon cancer cells after 48 hrs by SRB assay; assay type: functional, Cancer cell lines; details: for GI50 / LC50 (50% lethal concentration) / TGI: Homo sapiens, Cancer cell lines, 48 h; for TGI: read-out: pTGI (converted); outline: as §1
[2] = Antitumor activity against human CNS cancer cells after 48 hrs by SRB assay; assay type: functional, Cancer cell lines; details: for TGI: read-out: pTGI (converted); outline: as §1
Melanoma cell = assay: Antitumor activity against human Melanoma cells after 48 hrs by SRB assay; assay type: functional; details: for CC50: read-out: pLC50 (the source's name) (converted); for TGI: read-out: pTGI (converted); outline: as §1
[3] = Antitumor activity against human ovarian cancer cells after 48 hrs by SRB assay; assay type: functional, Cancer cell lines; details: for GI50 / TGI: Homo sapiens, Cancer cell lines, 48 h; for TGI: read-out: pTGI (converted); outline: as §1
[4] = Antitumor activity against human renal cancer cells after 48 hrs by SRB assay; assay type: functional, Cancer cell lines; details: for TGI: read-out: pTGI (converted); outline: as §1
[5] = Antitumor activity against human prostate cancer cells after 48 hrs by SRB assay; assay type: functional, Cancer cell lines; details: for GI50 / TGI: Homo sapiens, Cancer cell lines, 48 h; for TGI: read-out: pTGI (converted); outline: as §1
[6] = Antitumor activity against human Breast cancer cells after 48 hrs by SRB assay; assay type: functional, Cancer cell lines; details: for GI50 / TGI: Homo sapiens, Cancer cell lines, 48 h; for TGI: read-out: pTGI (converted); outline: as §1
[7] = Homo sapiens, Leukemia cell, 48 h
[8] = Homo sapiens, Cancer cell lines, 48 h
[9] = Homo sapiens, Cancer cell lines, 48 h, read-out: pGI50 (converted)
[10] = Homo sapiens, Melanoma cell, 48 h, read-out: pGI50 (converted)
[11] = Homo sapiens, Melanoma cell, 48 h

COc1ccc(OC)c(-c2nc3sccn3c2/C=C2/C(=O)N(C)c3ccccc32)c1
GI (Leukemia cell): 7.41 µM
GI50 (Leukemia cell; [7]): 7.41 µM
LC50 (concentration killing 50% of cells) (Leukemia cell; [7]): 97.7 µM
TGI (Leukemia cell; [7]): 44.7 µM
GI (NSCLC): 26.92 µM
GI50 (NSCLC): 26.9 µM
TGI (NSCLC): 74.1 µM
GI [1]: 23.44 µM
GI50 [1]: 23.4 µM
LC50 (50% lethal concentration) [1]: 95.5 µM
TGI [1]: 67.6 µM
GI50 [2]: 21.38 µM
LC50 [2, 8]: 97.7 µM
GI50 [2, 9]: 21.4 µM
TGI [2, 8]: 57.5 µM
GI50 (Melanoma cell): 19.5 µM
GI50 (Melanoma cell; [10]): 19.5 µM
CC50 (Melanoma cell; [11]): 87.1 µM
TGI (Melanoma cell; [11]): 47.9 µM
GI [3]: 29.51 µM
GI50 [3]: 29.5 µM
TGI [3]: 81.3 µM
GI [4]: 27.54 µM
GI50 [4, 8]: 27.5 µM
TGI [4, 8]: 72.4 µM
GI [5]: 25.12 µM
GI50 [5]: 25.1 µM
TGI [5]: 91.2 µM
GI [6]: 15.85 µM
GI50 [6]: 15.8 µM
TGI [6]: 53.7 µM

Cc1cn2c(/C=C3/C(=O)N(C)c4ccc(Cl)cc43)c(C)nc2s1
GI (Leukemia cell): 1.45 µM
GI50 (Leukemia cell; [7]): 1.45 µM
TGI (Leukemia cell; [7]): 11.7 µM
GI (NSCLC): 7.94 µM
GI50 (NSCLC): 7.94 µM
TGI (NSCLC): 41.7 µM
GI [1]: 2.69 µM
GI50 [1]: 2.69 µM
LC50 (50% lethal concentration) [1]: 83.2 µM
TGI [1]: 38 µM
GI50 [2]: 3.16 µM
LC50 [2, 8]: 79.4 µM
GI50 [2, 9]: 3.16 µM
TGI [2, 8]: 28.8 µM
GI50 (Melanoma cell): 5.5 µM
GI50 (Melanoma cell; [10]): 5.5 µM
TGI (Melanoma cell; [11]): 63.1 µM
GI [3]: 3.8 µM
GI50 [3]: 3.8 µM
TGI [3]: 44.7 µM
GI [4]: 6.03 µM
GI50 [4, 8]: 6.03 µM
TGI [4, 8]: 61.7 µM
GI [5]: 1 µM
GI50 [5]: 1 µM
TGI [5]: 4.37 µM
GI [6]: 6.76 µM
GI50 [6]: 6.76 µM
TGI [6]: 33.1 µM

COc1ccc2c(c1)/C(=C\c1c(-c3cc(OC)ccc3OC)nc3sc(C)cn13)C(=O)N2C
GI (Leukemia cell): 15.85 µM
GI50 (Leukemia cell; [7]): 15.8 µM
TGI (Leukemia cell; [7]): 63.1 µM
GI (NSCLC): 28.84 µM
GI50 (NSCLC): 28.8 µM
TGI (NSCLC): 89.1 µM
GI [1]: 33.11 µM
GI50 [1]: 33.1 µM
TGI [1]: 81.3 µM
GI50 [2]: 23.99 µM
GI50 [2, 9]: 24 µM
TGI [2, 8]: 74.1 µM
GI50 (Melanoma cell): 25.12 µM
GI50 (Melanoma cell; [10]): 25.1 µM
TGI (Melanoma cell; [11]): 56.2 µM
GI [3]: 25.7 µM
GI50 [3]: 25.7 µM
TGI [3]: 91.2 µM
GI [4]: 30.9 µM
GI50 [4, 8]: 30.9 µM
TGI [4, 8]: 97.7 µM
GI [5]: 30.9 µM
GI50 [5]: 30.9 µM
TGI [5]: 97.7 µM
GI [6]: 28.84 µM
GI50 [6]: 28.8 µM
TGI [6]: 95.5 µM

COc1ccc2c(c1)/C(=C\c1c(-c3ccc(C)cc3)nc3sc(C)cn13)C(=O)N2
GI (Leukemia cell): 4.07 µM
GI50 (Leukemia cell; [7]): 4.07 µM
TGI (Leukemia cell; [7]): 51.3 µM
GI (NSCLC): 14.45 µM
GI50 (NSCLC): 14.5 µM
TGI (NSCLC): 77.6 µM
GI [1]: 12.88 µM
GI50 [1]: 12.9 µM
TGI [1]: 66.1 µM
GI50 [2]: 14.45 µM
GI50 [2, 9]: 14.5 µM
GI50 (Melanoma cell): 16.22 µM
GI50 (Melanoma cell; [10]): 16.2 µM
TGI (Melanoma cell; [11]): 55 µM
GI [3]: 18.2 µM
GI50 [3]: 18.2 µM
TGI [3]: 97.7 µM
GI [4]: 13.18 µM
GI50 [4, 8]: 13.2 µM
TGI [4, 8]: 67.6 µM
GI [5]: 4.68 µM
GI50 [5]: 4.68 µM
GI [6]: 12.88 µM
GI50 [6]: 12.9 µM

Cc1cn2c(/C=C3/C(=O)N(C)c4ccccc43)c(C)nc2s1
GI (Leukemia cell): 5.01 µM
GI50 (Leukemia cell; [7]): 5.01 µM
TGI (Leukemia cell; [7]): 20.9 µM
GI (NSCLC): 17.78 µM
GI50 (NSCLC): 17.8 µM
TGI (NSCLC): 75.9 µM
GI [1]: 4.57 µM
GI50 [1]: 4.57 µM
TGI [1]: 69.2 µM
GI50 [2]: 8.71 µM
GI50 [2, 9]: 8.71 µM
TGI [2, 8]: 51.3 µM
GI50 (Melanoma cell): 13.18 µM
GI50 (Melanoma cell; [10]): 13.2 µM
TGI (Melanoma cell; [11]): 72.4 µM
GI [3]: 15.49 µM
GI50 [3]: 15.5 µM
TGI [3]: 74.1 µM
GI [4]: 22.39 µM
GI50 [4, 8]: 22.4 µM
TGI [4, 8]: 97.7 µM
GI [5]: 21.38 µM
GI50 [5]: 21.4 µM
GI [6]: 5.5 µM
GI50 [6]: 5.5 µM
TGI [6]: 55 µM

Cc1nn2c(/C=C3/C(=O)Nc4ccccc43)c(-c3ccc(Cl)cc3)nc2s1
GI (Leukemia cell): 17.78 µM
GI50 (Leukemia cell; [7]): 17.8 µM
GI (NSCLC): 19.05 µM
GI50 (NSCLC): 19.1 µM
TGI (NSCLC): 45.7 µM
GI [1]: 18.62 µM
GI50 [1]: 18.6 µM
TGI [1]: 44.7 µM
GI50 [2]: 3.24 µM
LC50 [2, 8]: 38.9 µM
GI50 [2, 9]: 3.24 µM
TGI [2, 8]: 16.6 µM
GI50 (Melanoma cell): 19.95 µM
GI50 (Melanoma cell; [10]): 20 µM
CC50 (Melanoma cell; [11]): 47.9 µM
TGI (Melanoma cell; [11]): 35.5 µM
GI [3]: 25.7 µM
GI50 [3]: 25.7 µM
GI [4]: 17.78 µM
GI50 [4, 8]: 17.8 µM
LC50 (concentration killing 50% of cells) [4, 8]: 46.8 µM
TGI [4, 8]: 33.1 µM
GI [5]: 12.3 µM
GI50 [5]: 12.3 µM
TGI [5]: 32.4 µM
GI [6]: 16.98 µM
GI50 [6]: 17 µM
TGI [6]: 42.7 µM

Reference: ChEMBL document CHEMBL1140214, “Antitumor activity of new substituted 3-(5-imidazo[2,1-b]thiazolylmethylene)-2-indolinones and 3-(5-imidazo[2,1-b]thiadiazolylmethylene)-2-indolinones: selectivity against colon tumor cells and effect on cell cycle-related events” (2008)
